Measured values from ChEMBL document CHEMBL5715960, “Epigenetic Co-Deregulation of EZH2/TET1 is a Senescence-Countering, Actionable Vulnerability in Triple-Negative Breast Cancer” (Theranostics, 2019).
The source made the active and inactive calls. The rule behind the calls is not given here.

What was measured:
MDA-MB-436 [1] = test: Antiproliferative activity against human MDA-MB-436 cells assessed as increase in global H3K9me3 expression level by immunoblot analysis; assay type: functional, cell-based
How it was run: (§1)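 Cells exposed to GSK343 at 2 µM (standard level unless stated otherwise), lysed and immunoblotted; α-tubulin and total H3 as loading controls.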

MDA-MB-231 [2] = test: Antiproliferative activity against human MDA-MB-231 cells assessed as increase in global H3K9me3 expression level by immunoblot analysis; assay type: functional, cell-based; how it was run: as §1
MCF7 = test: Antiproliferative activity against human MCF7 cells assessed as increase in global H3K9me3 expression level by immunoblot analysis; assay type: toxicity, cell-based; how it was run: as §1
BT-474 = test: Antiproliferative activity against human BT-474 cells assessed as increase in global H3K9me3 expression level by immunoblot analysis; assay type: toxicity, cell-based; how it was run: as §1
MDA-MB-231 [3] = test: Cytotoxicity against human MDA-MB-231 cells upto 0.5 ug/ml; assay type: functional, cell-based; conditions: dose <= 0.5 µg/ml
MDA-MB-436 [4] = test: Cytotoxicity against human MDA-MB-436 cells upto 0.5 ug/ml; assay type: functional, cell-based; conditions: dose <= 0.5 µg/ml

SMILES | Activity (MDA-MB-436 [1]) | Activity (MDA-MB-231 [2]) | Activity (MCF7) | Activity (BT-474) | Activity (MDA-MB-231 [3]) | Activity (MDA-MB-436 [4])
Nc1nccc2c1ncn2[C@@H]1C=C(CO)[C@@H](O)[C@H]1O | inactive | Active | Non-Toxic | Non-Toxic | – | –
COc1cccc2c1C(=O)c1c(O)c3c(c(O)c1C2=O)C[C@@](O)(C(=O)CO)C[C@@H]3O[C@H]1C[C@H](N)[C@H](O)[C@H](C)O1 | – | – | – | – | inactive | inactive
